The source of these data is ChEMBL document CHEMBL1157670, “Total synthesis and cytotoxicity evaluation of all ochratoxin A stereoisomers” (Bioorg Med Chem, 2010).

In general, EC50 refers to the concentration needed to bring the measured effect to its halfway point. By IC50 is commonly meant the concentration that inhibits the measured activity by half. The low end stands for inhibition by little substance, the high end for a need for much substance.

A value given as a limit tells only on which side of the number the result lay.

Common to all, as to assay type: functional, cell-based
The test system of experiment [1] is HepG2. Description: Cytotoxicity against human HepG2 cells assessed as LDH release after 48 hrs by microplate reader method. The procedure, abridged: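 Hep G2 cells in DMEM/10% FCS, seeded 2×10^4/well, switched to serum-free after 48 h at ~80% confluence. After 24 h, compound added at 10 nM–50 µM (1 mM methanol stock) for 48 h. Cells lysed on ice with 1% Triton X-100 Tris buffer. Lysate and medium LDH read kinetically as NADH loss ([…], 10 mM pyruvate, HEPES pH 7.0) at 340 nm over 60 min at 37 °C. Released vs total LDH normalized to positive and negative controls. n = 9.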
(In general: Release of lactate dehydrogenase indicates damage to the cell membrane.)

Experiment [2] deals with HepG2. Description: Induction of apoptosis in human HepG2 cells assessed as caspase 3 activation after 24 hrs by fluorescence assay. The conditions noted are these: HepG2, 24 h. The procedure, abridged:
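Hep G2 cells seeded 2×10^4/well and made serum-free as for the other assays. Compound given at 10 nM–50 µM (1 mM methanol stock) for 24 h. Lysed on ice in 0.1% Triton X-100 buffer, pH 7.5, then centrifuged. Supernatant incubated 1 h at 37 °C with 8 µM DEVD-AFC in PIPES/CHAPS/DTT buffer. AFC fluorescence (ex 400/em 505 nm) quantified against an AFC standard and normalized to BCA protein. n = 9.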

Experiment [3] has as its system HepG2. Description: Cytotoxicity against human HepG2 cells after 48 hrs by WST8 assay. The settings on record: for IC50: HepG2, 48 h. In outline: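 Hep G2 cells grown in DMEM + 10% FCS (37 °C, 8.5% CO2), seeded 4×10^3/well for 48 h, then 24 h serum-free at ~80% confluence. Compound from 1 mM methanol stock, 10 nM–50 µM, 48 h, serum-free; solvent controls. Then WST-8 for 1 h at 37 °C, absorbance 450 nm, normalized to untreated control. Triplicate, three independent passages (n = 9).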
On the technique in general: Tetrazolium dyes change colour on reduction, which living cells bring about.

In the case of `C[C@@H]1Cc2c(Cl)cc(C(=O)N[C@H](Cc3ccccc3)C(=O)O)c(O)c2C(=O)O1` [3R14R-OCHRATOXIN A], the Activity entry in experiment [1] and in experiment [3] was “Dose-dependent effect” in each case. The EC50 in experiment [2] is above 10000 nM. This compound came in with an IC50 in experiment [3] of 3200 nM.

Turning to `C[C@@H]1Cc2c(Cl)cc(C(=O)N[C@@H](Cc3ccccc3)C(=O)O)c(O)c2C(=O)O1` [3R14S-OCHRATOXIN A], the Activity result in experiment [1] and in experiment [3] was “Dose-dependent effect” throughout. In addition, the EC50 in experiment [2] came out at 60 nM. This compound came in with an IC50 in experiment [3] of 300 nM.

As for `C[C@H]1Cc2c(Cl)cc(C(=O)N[C@H](Cc3ccccc3)C(=O)O)c(O)c2C(=O)O1` [3S14R-OCHRATOXIN A], the Activity entry in experiment [1] and in experiment [3] was “Dose-dependent effect” in each case. Besides, the EC50 in experiment [2] was determined as 3800 nM. Besides, in experiment [3], the midpoint of inhibition, the IC50, lay at 5000 nM.

With `C[C@H]1Cc2c(Cl)cc(C(=O)N[C@@H](Cc3ccccc3)C(=O)O)c(O)c2C(=O)O1` [3S14S-OCHRATOXIN A], in experiment [1], the Activity result is “Dose-dependent effect”. For the same compound, the EC50 in experiment [2] turned out to be 80 nM. Besides, in experiment [3], the Activity entry was “Dose-dependent effect” and the IC50 amounted to 400 nM.
